Source: PubChem
Only some compounds are listed: those with a hit (about 3.3% of all), similar ones and a draw of the others.
PRMT1 FP inh: blocks human protein arginine methyltransferase 1. Q99873. recombinant PRMT1, activity-based probe fluorescence polarization. 370,000 compounds, 1.3% hits. inhibition, % at 2.79 µM;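 active = inhibition above about 21% made by adding two undisclosed values, limit read from the data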
SIAE primary: human SIAE inhibition, primary screen; Q9HAT2; SIAE FP-Rh probe binding, fluorescence polarization; inhibition, % at 9.66 µM; 370,000 compounds, 0.69% hits; AID 1053197;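 active = inhibition above a cutoff: mean of compounds within the control limits plus 3 SD of those, cut at about 17% in these data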
TDP2 inh: TDP2 (human) inhibition, absorbance primary screen; O95551; recombinant TDP2, T5PNP hydrolysis, p-nitrophenol absorbance 415 nm; inhibition, % at 12.8 µM; 370,000 compounds, 0.34% hits;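 active = inhibition above the mean of all tested compounds plus 3 SD, set per campaign, cut at about 25% in these data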
Target sequence (O95551 whole entry, looked up): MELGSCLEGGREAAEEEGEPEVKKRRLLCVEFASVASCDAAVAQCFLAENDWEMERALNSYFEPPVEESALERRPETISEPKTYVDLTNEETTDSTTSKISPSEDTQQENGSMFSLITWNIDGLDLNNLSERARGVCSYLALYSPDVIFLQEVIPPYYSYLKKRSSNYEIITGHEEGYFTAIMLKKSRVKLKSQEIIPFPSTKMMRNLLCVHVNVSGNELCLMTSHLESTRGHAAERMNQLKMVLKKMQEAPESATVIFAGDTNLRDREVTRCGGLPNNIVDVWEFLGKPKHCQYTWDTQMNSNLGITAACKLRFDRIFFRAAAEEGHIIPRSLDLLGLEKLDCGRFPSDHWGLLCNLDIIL
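Assay system: recombinant human TDP2 / Reagent: T5PNP substrate at 5 mM, a TopII-DNA adduct mimic / Measured by: epi absorbance from released p-nitrophenol / Evaluation: % inhibition relative to enzyme-containing and enzyme-free wells / Control set: enzyme-free and DMSO wells / Replicates: each compound tested once, singlicate / Schedule: enzyme reaction with compound for 2 h at 37 °C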
UHRF1 binding: blocks human UHRF1 binding to methylated DNA | Q96T88 | inhibition, % at 4.4 µM | UHRF1 binding to methylated oligo, TR-FRET | 370,000 compounds, 0.75% hits | AID 687016; in the data active = inhibition above about 21%;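 also: UHRF1 SRA domain binding a hemimethylated CpG hairpin DNA probe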
LEDGF integ inh: blocks HIV-1 LEDGF/p75-dependent DNA integration; TR-FRET IN-LEDGF/p75 DNA integration, Eu/Cy5; inhibition, % at 3.7 µM; 370,000 compounds, 0.64% hits;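 active = inhibition above the screen-wide mean plus 3 SD, cut at about 13% in these data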;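 also: signal is the Cy5 over europium emission ratio at 671 and 618 nm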
MBD2 inh: inhibitors of human MBD2 binding to methylated oligonucleotide. TR-FRET. inhibition, % at 4.4 µM. 370,000 compounds, 0.31% hits. AID 686964; in the data active = inhibition above about 13%
SIAE confirm: confirmation of human SIAE inhibitors; inhibition, % at 9.66 µM; 2,300 compounds, 13% hits; shares compounds with SIAE primary; SIAE FP-Rh activity-based probe, fluorescence polarization;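 active = mean inhibition of the replicates above the hit cutoff set in the primary screen, cut at about 17% in these data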;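 also: inhibitors lower polarization as more probe stays unbound to SIAE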
Of the large screens only hits and unclear results are named; the others gave an inactive call (follow-up assays come after a bar, where shown).

CN(C)c1cccc(CNC(=O)c2csc([C@@H]3O[C@H](CO)[C@@H](O)[C@H]3O)n2)c1	none
CC(=O)Nc1c2c(nn1-c1cccc(Cl)c1)CS(=O)(=O)C2	SIAE primary 18 | SIAE confirm inactive
O=C(Nc1ncccc1O)c1cccc(S(=O)(=O)NCc2ccccc2)c1	none
Cc1nc(SCC(=O)N2CCN(C(=O)c3cccs3)CC2)c2c(C)c(C)sc2n1	SIAE primary 17.4 | SIAE confirm inactive
COc1cccc(C(=O)/C=C/Nc2cc(C)ccc2O)c1	SIAE primary 22.8 | SIAE confirm inactive
CC(C)(Oc1ccc(Cl)cc1)C(=O)O	none
CCOc1cccc(CNc2ccc(O)cc2)c1OCc1ccc(Cl)cc1	SIAE primary 29 | SIAE confirm inactive
COc1ccc2c(c1)CCCN2C(=O)C1CCCN(S(=O)(=O)c2cccc3ccccc23)C1 (stereo not drawn)	none
Cc1cccc(C(=O)NCC(c2ccco2)N2CCc3ccccc32)c1 (stereo not drawn)	SIAE primary 22 | SIAE confirm inactive
CC(CN1CCCC1)C(=O)NN (stereo not drawn)	none
OCCCn1c(-c2ccccc2)csc1=Nc1ccccc1	none
CN(C)c1cccc2c(S(=O)(=O)NC(=O)[C@H]3O[C@@H](n4ccc(=O)[nH]c4=O)[C@H](O)[C@@H]3O)cccc12	SIAE primary 36 | SIAE confirm 46
CCOc1ccc(-n2c(SCC(=O)Nc3ccc(S(=O)(=O)Nc4nccs4)cc3)nnc2-c2ccccc2)cc1	none
O=C(O)CCc1ccc(-c2ccc(Br)cc2)n1CC(=O)O	none
Cc1c(NC(=O)C2CCCN(S(=O)(=O)c3ccc(C(C)(C)C)cc3)C2)c(=O)n(-c2ccccc2)n1C (stereo not drawn)	none
O=C(O)CCCCCCNC(=O)c1cncc(O)c1	SIAE primary 23 | SIAE confirm inactive
O=C(NCc1ccccc1)O[C@H]1CC[C@@]23CCCN2C(=O)CCC[C@H]3C1	none
Cc1ccnc(NC(=O)c2cccc(S(=O)(=O)NCc3ccccc3)c2)c1	SIAE primary 21 | SIAE confirm inactive
COc1ccc(NC(=O)CN2CCCC2c2cccs2)cc1S(=O)(=O)N1CCCCC1 (stereo not drawn)	none
O=C(N/N=C/c1cc(Br)c(O)c(Br)c1)c1cc2c(ccc3ccccc32)o1	SIAE primary 57.4 | SIAE confirm 25.6
COc1ccccc1C(=O)N1CCN(C(=O)[C@H]2O[C@@H](n3cnc4c(N)ncnc43)[C@H](O)[C@@H]2O)CC1	SIAE primary 23, UHRF1 binding 24 | SIAE confirm 21
C[C@H]1[C@@H](N(C)Cc2ccccc2)CC[C@@]23CCCN2C(=O)CCC[C@@H]13	none
Cc1cccc(NC(=O)CCS(=O)(=O)c2ccccc2)c1C	none
CCN(C[C@@H]1[C@@H](c2ccccc2)[C@H](CO)N1S(C)(=O)=O)C(=O)C1CCC1	none
O=C(COC(=O)/C=C/c1cccs1)Nc1nc(-c2cccc(Br)c2)cs1	SIAE primary 30.4 | SIAE confirm inactive
O=C(OCc1ccc(CSc2nnc(-c3cccc4ccccc34)o2)cc1)c1ccc(F)cc1	none
COc1ccc(CC(=O)c2ccc(OC)c(OC)c2)cc1	SIAE primary 17 | SIAE confirm inactive
CC(=O)Nc1cccc(-c2ccnc3c2CC(C)(C(=O)NC(C)C)O3)c1 (stereo not drawn)	none
O=C(CCN1CCOCC1)N1CCCC(Nc2ccc(F)cc2)C1 (stereo not drawn)	SIAE primary 17.7 | SIAE confirm inactive
Cc1ccc(C(=O)NCC(c2ccco2)N2CCc3ccccc32)cc1 (stereo not drawn)	SIAE primary 21 | SIAE confirm inactive
O=C(C1CC1)N1CCN(c2ccc(O)cc2)CC1	SIAE primary 19 | SIAE confirm inactive
CCS(=O)(=O)Nc1ccc2c(c1)C(=O)N(C)[C@@H]1CC[C@H](CC(=O)NCCOC)O[C@H]1CO2	none
C/C(=N\NC(=S)Nc1cccc(C)c1)c1cc2ccccc2o1	SIAE primary 18.9 | SIAE confirm inactive
Oc1ccc(NCc2ccccc2OCc2ccccc2F)cc1	SIAE primary 34 | SIAE confirm inactive
CC1CC(C)(C)CC2(C1)NC(=O)N(CC(=O)N(C)Cc1nc3ccccc3c(=O)[nH]1)C2=O (stereo not drawn)	SIAE primary 19 | SIAE confirm inactive
Cn1c(=O)oc2cc(S(=O)(=O)N3CCC(C(=O)N4CCN(c5ccc(F)cc5)CC4)CC3)ccc21	SIAE primary 19.5 | SIAE confirm inactive
Clc1ccc(SCc2csc(N3CCOCC3)n2)cc1	SIAE primary 18 | SIAE confirm inactive
S=C(Nc1ccc(Nc2ccccc2)cc1)Nc1ccccn1	PRMT1 FP inh 23, SIAE primary 32 | SIAE confirm inactive
COc1ccc(-c2csc3ncnc(N4CCN(S(=O)(=O)c5ccc(C)c(C)c5)CC4)c23)cc1	SIAE primary 18 | SIAE confirm inactive
COc1ccc(CNC2CCC23CCC(C)CC3)cc1OC (stereo not drawn)	none
O=C(O)c1ccc(Nc2cccc(F)c2)c([N+](=O)[O-])c1	SIAE primary 20.4 | SIAE confirm inactive
Cc1ccccc1/C=N/Nc1ccnc2cc(Cl)ccc12	SIAE primary 25.7 | SIAE confirm 30.5
COCC(=O)N1CCN(C(=O)C(=O)c2cccc(C(F)(F)F)c2)CC1	none
Cc1ccc(S(=O)(=O)n2ccc(-c3c(-c4ccccc4)noc3C)n2)cc1	none
CC1=C(C(=O)OCC(C)C)C(c2cc3c(cc2Br)OCO3)NC(=O)N1C (stereo not drawn)	none
S=C(Nc1ccccc1)Nc1ccccn1	none
CCN(CC)c1ccc(NC(=S)NC(=O)c2cccs2)cc1	SIAE primary 17.5 | SIAE confirm inactive
Fc1cccc(NC(=S)NNc2c3ccccc3nc3ccccc23)c1	SIAE primary 39 | SIAE confirm inactive
N#CC(=C1C=C(Br)C(=NO)C=C1Cl)c1cccc2ccccc12	SIAE primary 17.8 | SIAE confirm inactive
COC(=O)c1ccccc1N(C)S(=O)(=O)c1cc2c3c(c1)CCC(=O)N3CCC2	SIAE primary 32.2 | SIAE confirm inactive
O=CN1CCN(C2CC(=O)N(c3ccc(Br)cc3)C2=O)CC1 (stereo not drawn)	none
Cc1ccc(CN2CCCCC(NC(=O)c3ccc(-c4ccccc4)cc3)C2=O)cc1 (stereo not drawn)	none
CN(CC(=O)Nc1cccc(F)c1)C(=O)c1ccc(C2SCCS2)cc1	SIAE primary 20.3 | SIAE confirm 47.7
Oc1ccc(/C=N/Nc2ccnc3cc(Cl)ccc23)c(O)c1	SIAE primary 27.0 | SIAE confirm 35.8
Cc1c(NC(=O)CN2CCN(c3ccccc3)CC2)c(=O)n(-c2ccccc2)n1C	none
COC(=O)[C@]12C[C@H](CC(=O)N3CCC(c4ccccc4)CC3)C(=O)N(Cc3cccc4ccccc34)C1=C[C@H](C1CCCC1)O[C@@H]2C	none
